High-throughput results: PubChem BioAssay, several laboratories
The full list was thinned out, with hits kept by preference.
ABCB6 inh MLPCN – inhibitors of human ABC transporter ABCB6 | K562-ABCB6 porphyrin accumulation, flow cytometry, 1 h; active compounds read low | fluorescence ratio to DMSO, % at 10 µM | 360,000 tested, 0.19% active | AID 602162;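 active means fluorescence ratio to DMSO below 75%, the collection mean minus 3 SD; inconclusive means too few cells collected in the well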;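 further: signal is porphyrin accumulated inside mitochondria; 100% equals median channel fluorescence of DMSO control wells; lower ratio means ABCB6 inhibition with less porphyrin fluorescence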
V-ATPase pH – yeast V-ATPase proton transport regulation by pHLuorin | S. cerevisiae, pHLuorin cytosolic pH fluorescence | response, % at 10 µM | 350,000 tested, 0.37% active | AID 504577; in the data active means response mostly above about 7.3%, no sharp cut-off; inactive means mostly below about 5.4%; further: actives read high
p-CIP stab down – lowers stability of the mouse p/CIP coactivator protein | decrease of EGFP signal, % at 10 µM | F442A p/CIP-EGFP cells, EGFP fluorescence, 16 h | Q05BA5 | AID 1984 | 290,000 tested, 0.01% active;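 active means EGFP signal decrease of at least 30% at 10 µM or well 3 SD below plate mean, unless failing retest; inactive means the rest, including hits failing retest or dose response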
Target sequence (Q05BA5 1-1403): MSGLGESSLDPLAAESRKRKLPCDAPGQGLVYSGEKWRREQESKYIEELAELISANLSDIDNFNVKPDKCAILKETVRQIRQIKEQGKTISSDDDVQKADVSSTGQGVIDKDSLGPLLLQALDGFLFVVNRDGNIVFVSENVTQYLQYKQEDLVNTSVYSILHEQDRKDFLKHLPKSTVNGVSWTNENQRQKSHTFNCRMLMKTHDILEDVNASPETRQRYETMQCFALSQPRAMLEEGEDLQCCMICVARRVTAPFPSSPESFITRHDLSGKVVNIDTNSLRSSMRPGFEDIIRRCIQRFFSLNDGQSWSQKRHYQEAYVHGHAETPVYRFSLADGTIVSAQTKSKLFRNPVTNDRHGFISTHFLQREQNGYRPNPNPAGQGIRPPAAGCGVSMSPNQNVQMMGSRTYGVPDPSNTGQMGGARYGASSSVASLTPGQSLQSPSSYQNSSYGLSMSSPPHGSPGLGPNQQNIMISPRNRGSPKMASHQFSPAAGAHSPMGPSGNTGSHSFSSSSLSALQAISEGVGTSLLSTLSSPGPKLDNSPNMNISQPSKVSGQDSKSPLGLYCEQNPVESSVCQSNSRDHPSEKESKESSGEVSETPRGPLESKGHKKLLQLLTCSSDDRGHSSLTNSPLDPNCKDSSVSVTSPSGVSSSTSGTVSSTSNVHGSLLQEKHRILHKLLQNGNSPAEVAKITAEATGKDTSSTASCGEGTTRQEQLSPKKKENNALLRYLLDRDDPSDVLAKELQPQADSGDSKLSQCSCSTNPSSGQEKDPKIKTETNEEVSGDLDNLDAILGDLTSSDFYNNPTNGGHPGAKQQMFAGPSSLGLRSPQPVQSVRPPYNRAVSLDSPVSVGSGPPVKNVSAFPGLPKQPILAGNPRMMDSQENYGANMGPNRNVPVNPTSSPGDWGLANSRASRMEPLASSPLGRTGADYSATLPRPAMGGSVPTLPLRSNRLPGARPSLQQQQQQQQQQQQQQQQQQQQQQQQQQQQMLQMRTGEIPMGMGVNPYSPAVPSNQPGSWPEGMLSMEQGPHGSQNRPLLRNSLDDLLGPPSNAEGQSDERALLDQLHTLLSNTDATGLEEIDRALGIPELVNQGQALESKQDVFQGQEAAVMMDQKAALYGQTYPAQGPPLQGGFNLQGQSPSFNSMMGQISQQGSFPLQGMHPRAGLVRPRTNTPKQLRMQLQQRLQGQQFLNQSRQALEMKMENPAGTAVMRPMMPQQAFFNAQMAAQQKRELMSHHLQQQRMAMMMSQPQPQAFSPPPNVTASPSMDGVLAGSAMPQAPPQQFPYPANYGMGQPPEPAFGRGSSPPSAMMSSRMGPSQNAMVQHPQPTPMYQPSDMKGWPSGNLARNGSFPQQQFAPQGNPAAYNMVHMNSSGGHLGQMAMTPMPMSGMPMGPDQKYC
KCC2 mod – modulators of human KCC2 chloride dependent transport; Q9H2X9; 190,000 tested, 2.2% active; B-score of Tl+ flux slope (higher = more flux/activation; lower = inhibition) at 10 µM; KCC2 cells, thallium flux FluoZin-2 fluorescence; AID 1456;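 active means thallium flux slope and its plate-corrected score both differing from the plate sample mean at a set confidence after two filtering rounds, in either direction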;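 further: slope of fluorescence scaled to starting intensity during 10 to 20 s after thallium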
Dynein cargo inh – blocks dynein driven cargo transport along microtubules | z-score, hits read low | 220,000 tested, 0.47% active | 3617.4 mouse cells, GR-EGFP nuclear translocation imaging; test concentration mostly 20 µM; stimulated with dexamethasone, 1 µM; active compounds read low;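 active means plate z-score of nuclear minus cytoplasmic receptor signal below a set negative limit, without overly bright fluorescence or cell loss, cut at about -3.5 in these data, passing the limit was not always enough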;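 further: z-score of nuclear minus cytoplasmic ring GR-EGFP intensity difference per well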
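Buffer or medium – tet-free medium with charcoal-stripped serum · Signal – automated 10x imaging of fixed Hoechst-stained cells · Also added – dexamethasone agonist, 1.0 µM final, for 30 min · Incubation – induction 48 h, compound 1 h, agonist 30 min · Read-out – GR-EGFP nuclear translocation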
KCC2 secondary – KCC2 (human) modulation, secondary assay. 3,700 tested, 15% active. normalised thallium flux (F/F0 slope) at 10 µM. HEK293-KCC2, thallium flux, FluoZin2 fluorescence; active compounds read high. shares compounds with KCC2 mod;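 active means thallium flux slope above the same plate's solvent-only control mean plus 3 SD; inconclusive means the two replicate wells disagree; inactive means no significant difference from solvent-only control wells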
KCC2 bumet counter – thallium flux despite bumetanide block in KCC2 cells, secondary assay 3; shares compounds with KCC2 mod; HEK293-KCC2 + bumetanide/ouabain, thallium flux FluoZin2; active compounds read high; normalized thallium flux at 10 µM; 3,700 tested, 49% active; AID 1714;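 active means thallium entry rate above the same plate's blocked-transporter control wells by more than 3 SD; inconclusive means the two repeat wells disagree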;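 further: raw slope of fluorescence over initial fluorescence between 10 and 20 s after thallium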
KCC2 secondary2 – confirmation of human KCC2 transport modulators; shares compounds with KCC2 mod; HEK293-KCC2, thallium flux FluoZin2 fluorescence; actives lie on both sides; F/F0 rise rate, 10–20 s post-thallium; normalized thallium flux at 10 µM; 3,700 tested, 23% active; AID 1715;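 active means thallium flux slope more than 3 SD above or below the plate's solvent-only control mean, mostly below; inconclusive means the two repeat wells disagreed; inactive means no significant shift from solvent-only controls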;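 further: raw slope with 0.1% DMSO as baseline and bumetanide as block control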
HEK293 Tl flux – acts in parental HEK cells, KCC2 counter-screen. shares compounds with KCC2 mod. HEK293 parental cells, thallium flux FluoZin2, ouabain; baseline-ratio fluorescence slope, 10–20 s after thallium. thallium flux rate (normalised fluorescence) at 10 µM. 3,700 tested, 46% active;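 active means thallium flux rate significantly above the same plate's solvent-only control wells, beyond their mean plus 3 SD; inconclusive means the two replicate wells gave conflicting results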
KCC2 retest ouab – confirmation of human KCC2 modulators with ouabain; 3,700 tested, 48% active; raw Tl+ flux slope (below DMSO = inhibition, above = activation) at 10 µM; shares compounds with KCC2 mod; HEK293-KCC2, thallium flux FluoZin2 fluorescence; bidirectional: low = inhibitor, high = activator;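 active means thallium flux slope beyond 3 SD from same-plate DMSO control mean in most replicates, usually higher, sometimes lower; inconclusive means repeat tests gave conflicting results; inactive means no significant difference from controls in most replicates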;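 further: slope of initial-normalized fluorescence between seconds 10 and 20 after thallium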
HEK counter2 – parental HEK flux effect, counter-screen 2; shares compounds with KCC2 mod; HEK293 parental, thallium flux FluoZin-2 fluorescence slope; thallium flux slope at 10 µM; 3,700 tested, 33% active;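 active means thallium flux slope above the same plate's solvent-control mean plus 3 SD in both duplicate wells; inconclusive means duplicate wells that disagreed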;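 further: run without ouabain in cells lacking the KCC2 cotransporter; slope of fluorescence scaled to its starting value between 10 and 20 s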
Numbers without * were called inactive; ? = inconclusive; / = not tested or not shown.

SMILES	ABCB6 inh MLPCN	V-ATPase pH	p-CIP stab down	KCC2 mod	Dynein cargo inh	KCC2 secondary	KCC2 bumet counter	KCC2 secondary2	HEK293 Tl flux	KCC2 retest ouab	HEK counter2
CC1CCN(C(=S)NC(=O)c2ccc(C(C)(C)C)cc2)CC1	96	-3	-4	/	/	/	/	/	/	/	/
O=C1/C(=C/c2cccs2)NC(=S)N1C1CC1	94	-5	-33	43*	-0.52	0.016*	0.089*	0.049*	0.06*	0.07*	0.033*
CCOC(=O)COc1ccc(/C=C2\NC(=S)N(CC)C2=O)cc1	83	-5	0	-6.2*	-0.29	0.0068	0.011*	0.029	0.0066	0.014*	0.01
CCc1cc2ccc(OC)cc2nc1SCC(=O)N1CCN(C(=O)c2ccco2)CC1	93	1	-2	-4.1*	0.0065	0.0057	0.0039	0.024*	0.0052*	0.012*	0.0084*
OCCn1c(Cl)nc2ccccc21	100	0	0	-0.72	1.1	/	/	/	/	/	/
CC(=O)N=c1sc2ccccc2n1C	96	2	-7	0.058	-0.7	/	/	/	/	/	/
CNC(=S)N/N=C(\C)c1ccc(C(C)(C)C)cc1	96	-1	-16	5.7*	1.5	0.0093	0.018*	0.032	0.022*	?	0.013*
O=C(Nc1ccc(Cc2ccncc2)cc1)c1cccc([N+](=O)[O-])c1	94	-1	-8	-4.2*	0.39	0.0049	?	0.024*	0.0079	?	0.011
O=C(OCn1ncc(Cl)c(Cl)c1=O)c1cccc(C(F)(F)F)c1	96	-1	-17	/	-1.3	0.0092	?	0.033	0.0059*	0.015*	0.012
COCc1cc(N2CCCC2)nc(-c2ccccc2)n1	101	-1	-12	-3.5*	-1.5	0.0066	0.0042	0.028	0.0067	0.018	0.0096
CN(C)S(=O)(=O)c1cccc(NC(=S)N/N=C/c2ccco2)c1	96	-1	-3	6.3*	-1	0.0067	0.0075*	0.027	0.0094*	0.019	0.012*
O=C(CSc1cc(Cl)ccc1Cl)NC1CCCC1	102	-3	-20	/	/	/	/	/	/	/	/
Cc1nc(C(F)(F)F)ccc1C(=O)N1CCC1(C)C(=O)NS(=O)(=O)c1cccc(C#N)c1 (stereo not drawn)	97	/	/	/	/	/	/	/	/	/	/
COC(=O)COc1c(Cl)cc(Cl)c2ccc(C)nc12	99	2	4	6.2*	-0.15	0.016	0.011*	0.03	0.011*	0.019	0.014*
COc1cccc(C2C(C(=O)c3ccco3)=C(O)C(=O)N2CCN(C)C)c1OC (stereo not drawn)	99	1	-13	-0.059	-0.76	/	/	/	/	/	/
CN(Cc1ccccc1)S(=O)(=O)c1ccc(Cl)c(C(=O)NCc2ccncc2)c1	96	10	/	/	/	/	/	/	/	/	/
O=C(Nc1nnc(-c2ccncc2)o1)c1ccccc1F	98	-2	-3	0.8	-0.0014	/	/	/	/	/	/
O=C(CCSCCc1ccccn1)Nc1ccc(Cc2ccncc2)cc1	90	0	-6	-3.4*	-0.6	0.0069	0.0044	?	0.0073	0.018	0.011
Cc1ccc(C23CCC(=O)N2C(C(=O)O)CS3)c(C)c1 (stereo not drawn)	96	1	-14	/	/	/	/	/	/	/	/
O=C(NC(=S)N1CCCCC1)c1csc([N+](=O)[O-])c1	97	-2	-3	24*	-0.7	0.022*	0.032*	0.035	0.017*	?	0.013*
Oc1csc(Cc2nc(-c3ccc4ccccc4c3)cs2)n1	97	0	6	/	0.16	0.016	?	0.027	0.0073	0.016	0.01
CC1(C(=O)NS(=O)(=O)c2cccc(Cl)c2)CCN1C(=O)Cc1ccc(Cl)cc1Cl (stereo not drawn)	95	/	/	/	/	/	/	/	/	/	/
CCOC(=O)Cc1csc(/N=C/c2c(O)n(-c3ccc(C)c(C)c3)c(=O)c3ccccc23)n1	95	-6	-10	0.092	-0.45	/	/	/	/	/	/
O=C1c2ccccc2C(c2nnnn2-c2ccc3c(c2)OCCO3)N1Cc1ccc2c(c1)OCO2 (stereo not drawn)	96	/	/	/	/	/	/	/	/	/	/
O=C(c1cccc(S(=O)(=O)N2CCN(c3ccccc3)CC2)c1)N1CCN(c2ccccc2O)CC1	97	-3	/	/	/	/	/	/	/	/	/
SMILES	ABCB6 inh MLPCN	V-ATPase pH	p-CIP stab down	KCC2 mod	Dynein cargo inh	KCC2 secondary	KCC2 bumet counter	KCC2 secondary2	HEK293 Tl flux	KCC2 retest ouab	HEK counter2
COc1ccc(NC(=O)CN2C(=O)CSC(C)C2=O)cc1 (stereo not drawn)	96	-1	1	0.084	0.12	/	/	/	/	/	/
COCCN1C(=O)C(O)=C(C(=O)c2ccco2)C1c1cccc(Oc2ccccc2)c1 (stereo not drawn)	104	-1	-3	-6.9*	-0.18	0.009	0.0058	?	0.0063*	0.017*	0.01
Fc1ccccc1CSc1nncn1NC/C=C/c1ccccc1	103	0	-16	-4.8*	-0.6	0.0073	0.0086*	?	0.0075	0.017	0.011
Fc1ccc(COc2ccc3ccccc3c2CNc2nn[nH]n2)cc1	95	3	6	-4.6*	0.52	0.0061	0.0046	0.021*	?	0.0092*	?
Cc1ccc(N2C(=O)C(Cc3ccc(O)cc3)NC2=S)cc1C (stereo not drawn)	100	1	-10	-3.9*	-0.57	0.0088	0.0047	0.032	0.0074	0.023	0.01
O=C(C=Cc1ccccc1O)c1ccccc1O	92	5	/	/	/	/	/	/	/	/	/
Cc1ccc(NC(=O)CCNC(=O)Cn2cnc3ccccc3c2=O)cc1F	100	5	-20	/	/	/	/	/	/	/	/
COC(=O)c1sc(NC(=S)NC(=O)c2cccc(Br)c2)nc1C	101	1	-61	/	/	/	/	/	/	/	/
CC(C)Cc1csc(NC(=O)c2ccccc2Cl)c1C(=O)O	98	-2	5	-0.12	-0.32	/	/	/	/	/	/
Cc1cccc(C(=O)OCC(=O)NC(=O)NC2CCCCC2)c1	98	/	/	/	/	/	/	/	/	/	/
